Each structure is given as a SMILES string.

Results on ten molecules are retold here after ChEMBL document CHEMBL1134070, “Ring-Constrained (N)-methanocarba nucleosides as adenosine receptor agonists: independent 5'-uronamide and 2'-deoxy modifications” (Bioorg Med Chem Lett, 2001).

In experiment [1] the target is T1, Adenosine receptor A3 (Homo sapiens, UniProt P0DMS8).
T1 sequence (P0DMS8 whole entry): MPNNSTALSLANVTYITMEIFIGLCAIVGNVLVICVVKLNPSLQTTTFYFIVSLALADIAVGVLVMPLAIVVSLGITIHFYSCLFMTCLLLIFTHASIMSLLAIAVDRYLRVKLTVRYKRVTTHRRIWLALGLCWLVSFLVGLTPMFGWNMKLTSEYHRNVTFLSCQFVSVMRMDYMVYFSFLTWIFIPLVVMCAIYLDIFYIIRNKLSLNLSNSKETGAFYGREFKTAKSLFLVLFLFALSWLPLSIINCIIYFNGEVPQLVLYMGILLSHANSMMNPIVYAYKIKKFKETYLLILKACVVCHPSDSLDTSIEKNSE
The experiment in a line: Ability to displace specific radioligand [125I]AB-MECA binding at human Adenosine A3 receptor expressed in CHO cells. Format: cell-based.

In experiment [2] the target is T2, Adenosine receptor A1 (Rattus norvegicus, UniProt P25099).
T2 sequence (P25099 whole entry): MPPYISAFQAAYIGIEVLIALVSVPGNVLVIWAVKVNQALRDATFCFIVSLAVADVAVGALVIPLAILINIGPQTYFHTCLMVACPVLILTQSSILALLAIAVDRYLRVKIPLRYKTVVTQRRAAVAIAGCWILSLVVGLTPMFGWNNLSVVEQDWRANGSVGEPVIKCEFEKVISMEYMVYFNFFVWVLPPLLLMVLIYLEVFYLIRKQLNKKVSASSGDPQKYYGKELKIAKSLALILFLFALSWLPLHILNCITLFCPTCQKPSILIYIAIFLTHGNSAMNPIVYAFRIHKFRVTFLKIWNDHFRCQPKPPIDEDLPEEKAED
The experiment in a line: Ability to displace specific radioligand [3H]R-PIA binding at Adenosine A1 receptor in rat brain membrane. The experiment is classed as cell membranes. Put shortly:
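Rat brain membranes; competition against specific [3H]R-PIA binding at A1 receptors.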

In experiment [3] the target is T3, Adenosine receptor A2a (Rattus norvegicus, UniProt P30543). The experiment in a line: Ability to displace specific radioligand [3H]-CGS- 21680 binding at A2A receptors (rA2A) in rat brain membrane. Format: cell membranes. The gist of the method:
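Rat striatal membranes; competition against specific [3H]CGS 21680 binding at A2A receptors.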

Experiment [4] concerns the target Adenosine receptor A2a (Rattus norvegicus) (UniProt P30543). The experiment in a line: Displacement of [3H]-CGS- 21680 from Adenosine A2A receptor in rat striatal membranes at 10 uM. Format: cell membranes. As to conditions: Membrane. Put shortly: (§1)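 Rat striatal membranes; percent displacement of specific [3H]CGS 21680 binding at A2A receptors measured at a single 10 μM test concentration.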

Experiment [5] has the same target. The experiment in a line: Displacement of [3H]-CGS- 21680 from A2A receptors (rA2A) in rat striatal membranes at 100 uM. Format: cell membranes. As to conditions: Membrane. Put shortly: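 Rat striatal membranes; percent displacement of specific [3H]CGS 21680 binding at A2A receptors measured at a single 100 μM test concentration.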
Experiment [6] has as its target T4, Adenosine receptor A1 (Homo sapiens) (UniProt P30542).
T4 sequence (whole entry): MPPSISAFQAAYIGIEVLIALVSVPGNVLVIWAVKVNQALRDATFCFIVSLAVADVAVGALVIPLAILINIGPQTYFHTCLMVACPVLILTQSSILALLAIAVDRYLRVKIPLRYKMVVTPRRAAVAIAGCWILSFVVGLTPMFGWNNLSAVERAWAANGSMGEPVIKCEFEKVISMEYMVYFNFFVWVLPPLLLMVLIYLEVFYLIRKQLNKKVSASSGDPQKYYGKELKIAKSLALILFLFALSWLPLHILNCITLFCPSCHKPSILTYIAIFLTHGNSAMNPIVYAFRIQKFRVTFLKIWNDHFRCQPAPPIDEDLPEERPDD
The experiment in a line: Efficacy to stimulate binding of [35S]GTP-gamma-S, at human Adenosine A1 receptor. The experiment is classed as functional. The gist of the method:
(§2)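 Functional agonist assay: stimulation of [35S]GTP-γ-S binding following activation of the human A1 receptor. EC50 and percent efficacy reported as mean±value.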
In general terms: Binding of GTPγS marks nucleotide exchange on a G protein.

In experiment [7] the target is T5, Adenosine receptor A1 (Homo sapiens, UniProt P30542).
T5 sequence (P30542 whole entry): T4 sequence (whole entry)
The experiment in a line: Agonist efficacy as effective concentration to stimulate binding of [35S]GTP-gamma-S, at human A1 adenosine receptor. The experiment is classed as functional. Put shortly:
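Functional agonist assay measuring agonist-stimulated [35S]GTP-γ-S binding through activation of the human A1AR. Potency was reported as EC50 together with percent efficacy, each as mean ± error.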

In experiment [8] the target is T3, Adenosine receptor A2a. The experiment in a line: Displacement of [3H]-CGS- 21680 from Adenosine A2A receptor in rat brain membrane. Format: cell membranes. For orientation: Displacement assays read how much labelled ligand stays bound in the presence of the test substance.
In experiment [9] the target is T5, Adenosine receptor A1. The experiment in a line: Agonist efficacy as effective concentration to stimulate binding of [35S]GTP-gamma-S, at human Adenosine A1 receptor. The experiment is classed as functional. Put shortly:
as §2

Experiment [10] concerns the target T1, Adenosine receptor A3. The experiment in a line: Agonist efficacy as effective concentration to stimulate binding of [35S]GTP-gamma-S, by activation of human A3AR receptor. The experiment is classed as functional.
Experiment [11] deals with Adenosine receptor A2a (Rattus norvegicus) (UniProt P30543). The experiment in a line: Displacement of [3H]-CGS- 21680 from A2A receptors (rA2A) in rat striatal membranes at 10 uM. The experiment is classed as cell membranes. As to conditions: Membrane. Put shortly: as §1
Sequence of Adenosine receptor A2a (Rattus norvegicus) (P30543 whole entry): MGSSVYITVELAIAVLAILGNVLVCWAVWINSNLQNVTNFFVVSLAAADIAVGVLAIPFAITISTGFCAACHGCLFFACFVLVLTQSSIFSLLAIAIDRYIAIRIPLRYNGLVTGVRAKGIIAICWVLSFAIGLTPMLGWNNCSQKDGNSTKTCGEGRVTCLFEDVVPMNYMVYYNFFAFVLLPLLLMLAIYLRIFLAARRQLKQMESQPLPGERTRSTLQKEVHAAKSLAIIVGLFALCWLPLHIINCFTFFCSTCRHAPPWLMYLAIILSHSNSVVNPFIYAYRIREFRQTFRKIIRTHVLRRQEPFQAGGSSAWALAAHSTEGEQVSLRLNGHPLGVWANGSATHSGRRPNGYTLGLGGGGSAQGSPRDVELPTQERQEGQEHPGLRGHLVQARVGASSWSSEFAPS

T3 sequence (P30543 whole entry): as above

Turning to `OC[C@@]12C[C@@H]1[C@@H](n1cnc3c(NCc4cccc(I)c4)nc(Cl)nc31)C[C@@H]2O`, the values for the inhibition constant (Ki) on Adenosine receptor A3 [1], at Adenosine receptor A1 [2] and at Adenosine receptor A2a [3] were 912 nM, 8730 nM and 25400 nM, respectively.
As to `CNc1ncnc2c1ncn2[C@H]1[C@H](O)[C@H](O)[C@]2(CO)C[C@H]12`, the Displacement in experiment [4] was less than 10%.
With `Nc1nc(Cl)nc2c1ncn2[C@H]1[C@H](O)[C@H](O)[C@]2(CO)C[C@H]12`, the Ki worked out at 84.7 nM at Adenosine receptor A3 [1] and 273 nM on Adenosine receptor A1 [2].
The molecule `CNc1nc(Cl)nc2c1ncn2[C@H]1[C@H](O)[C@H](O)[C@]2(CO)C[C@H]12` gave a Displacement in experiment [4] of less than 10%. Also, the Ki at Adenosine receptor A3 [1] turned out to be 22.5 nM; at Adenosine receptor A1 [2], 884 nM.
Take `OC[C@@]12C[C@@H]1[C@@H](n1cnc3c(NC4CCCC4)ncnc31)C[C@@H]2O`: the Ki is 2880 nM on Adenosine receptor A3 [1] and 5110 nM at Adenosine receptor A1 [2]. Moreover, the Displacement in experiment [5] is 15%. Further, the Efficacy in experiment [6] amounted to 30%. On Adenosine receptor A1 [7], this molecule displayed a half-maximal effective concentration (EC50) of 2890 nM.
Regarding `CCNC(=O)[C@@]12C[C@@H]1[C@@H](n1cnc3c(N)ncnc31)[C@H](O)[C@@H]2O`, at Adenosine receptor A2a [8], the inhibition constant Ki stood at 100 nM.
`OC[C@@]12C[C@@H]1[C@@H](n1cnc3c(NC4CCCC4)nc(Cl)nc31)C[C@@H]2O` registered a Displacement in experiment [5] of 45%. Moreover, on Adenosine receptor A1 [9], the concentration giving a half-maximal response (EC50) stood at 2280 nM. In experiment [6], the Efficacy is 40%.
As to `CNC(=O)[C@@]12C[C@@H]1[C@@H](n1cnc3c(NCc4cccc(I)c4)ncnc31)[C@H](O)[C@@H]2O`, the values for the inhibitory constant (Ki) at Adenosine receptor A3 [1], at Adenosine receptor A1 [2] and at Adenosine receptor A2a [3] were 2.39 nM, 52.7 nM and 548 nM, respectively. On Adenosine receptor A3 [10], this molecule came in with an EC50 of 6.8 nM.
Take `CNC(=O)[C@@]12C[C@@H]1[C@@H](n1cnc3c(NC)nc(Cl)nc31)[C@H](O)[C@@H]2O`: the inhibition constant Ki on Adenosine receptor A3 [1] stood at 6.19 nM; at Adenosine receptor A1 [2], 805 nM. The Displacement in experiment [11] was less than 10%. Further, at Adenosine receptor A3 [10], a half-maximal response (EC50) required 25.5 nM.
In the case of `CNC(=O)[C@@]12C[C@@H]1[C@@H](n1cnc3c(NCc4cccc(I)c4)nc(Cl)nc31)[C@H](O)[C@@H]2O`, the inhibition constant Ki on Adenosine receptor A1 [2] worked out at 83.9 nM; at Adenosine receptor A2a [3], 1660 nM.

A word on the Ki: it is the dissociation constant of the complex between target and ligand, obtained from inhibition or displacement. Read a low Ki as tighter binding. By EC50 is commonly meant the midpoint of the concentration-response curve.
